PMI act – activators of human PMI, primary screen, biochemical, fluorescence intensity, near-Km mannose 6-phosphate | Mannose-6-phosphate isomerase (Homo sapiens), P34949 | purified human PMI, coupled resazurin fluorescence, 20 min; hits give high values; 1 = vehicle control, 0 substrate-free wells | activation factor at 20 µM | actives 0.005% (n = 190,000);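 active means activation factor of 2 or more at 20 µM, relative to plate controls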
Target sequence (P34949 whole entry, looked up): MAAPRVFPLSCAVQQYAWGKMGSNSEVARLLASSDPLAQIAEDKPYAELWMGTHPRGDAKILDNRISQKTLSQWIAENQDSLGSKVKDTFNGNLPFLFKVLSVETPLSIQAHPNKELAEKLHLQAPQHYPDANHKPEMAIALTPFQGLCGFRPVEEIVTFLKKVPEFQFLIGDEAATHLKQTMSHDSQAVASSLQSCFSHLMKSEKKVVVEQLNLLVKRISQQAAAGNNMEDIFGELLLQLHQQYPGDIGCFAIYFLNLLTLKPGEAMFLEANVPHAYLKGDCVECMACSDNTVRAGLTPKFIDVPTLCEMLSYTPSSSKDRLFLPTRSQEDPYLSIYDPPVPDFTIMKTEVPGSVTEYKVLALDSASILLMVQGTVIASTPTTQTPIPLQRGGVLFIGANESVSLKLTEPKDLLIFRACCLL
L major viab – Leishmania major promastigote growth inhibition, primary screen; inhibition, % at 10 µM; Leishmania major promastigotes, resazurin fluorescence viability; actives 9% (n = 200,000); AID 1063, 2008; in the data active means inhibition above about 50%;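 further: promastigotes grown with compound for 44 hours at 28 °C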
PMI act hi M6P – human PMI activators, high substrate, primary screen, biochemical, fluorescence intensity, near-saturating mannose 6-phosphate. AID 1216, 2008. Mannose-6-phosphate isomerase (Homo sapiens), P34949. activation factor at 20 µM. actives 0.34% (n = 190,000). coupled PMI enzyme assay, resazurin fluorescence, 20 min; hits give high values; 1 = untreated enzyme, 0 = substrate-free blank;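 active means activation factor of 2 or more at 20 µM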
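assay system = human phosphomannose isomerase with PGI, G6PDH, diaphorase coupling enzymes | quantity = 15 ng/mL PMI | incubation = enzyme reaction with compound 20 min at room temperature | medium = HEPES pH 7.4 buffer with MgCl2 and Tween-20 | compound dosing = one concentration, 20 µM, in 1% DMSO | measured by = Diaphorase-driven resazurin-to-resorufin fluorescence, excitation 544, emission 590 nm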
HCT116 PTEN-null – growth suppression of PTEN-null HCT116, primary screen, cell-based, CellTiter-Glo; HCT116 PTEN-null viability, 60 h; hits give low values; AID 827, 2007; actives 1.2% (n = 140,000); viability, % at 10 µM;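 active means viability at or below a set limit, 4 SD under the median of all tested compounds, cut at about 3.7% in these data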;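 further: PTEN knockout HCT116 line with beta catenin targeted HCT116 as companion control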
HCT116 bCat-KO – primary screen for growth suppressors in beta-catenin knockout HCT116 cells (colon tumor, human); viability, % at 10 µM; actives 1.5% (n = 140,000); AID 818, 2007; HCT116 beta-catenin knockout viability, CellTiter-Glo, 60 h; hits give low values;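 active means viability at or under a set limit, the compound median less 4 SD, cut at about 6% in these data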
A number is an active result; – = inactive; · = no result shown. Most compounds without a hit are left out; they make up all but 9.6% or so of the library.

SMILES	PMI act	L major viab	PMI act hi M6P	HCT116 PTEN-null	HCT116 bCat-KO
N=c1c2c(-c3ccccc3)c(-c3ccccc3)n(Cc3ccccc3)c2ncn1CCCn1ccnc1	–	100	–	2.0	1.2
COc1ccc(-c2c(C)oc3c(CN4CCN(CCO)CC4)c(O)ccc3c2=O)cc1OC	–	99	–	–	–
CC(Cl)C(=O)c1ccc2c(c1)CCN2C(=O)C1CC1 (configuration not stated)	–	95.6	–	·	·
Nc1c(S(=O)(=O)c2cccs2)c2nc3ccccc3nc2n1/N=C/c1cccc(O)c1	–	58	–	2.2	2.7
COC(=O)c1sc(-c2ccccc2)cc1NC(=O)c1cc(OC)cc(OC)c1	–	–	–	–	–
N#Cc1ccc(-c2ccc(OCC(O)CN3CCOCC3)cc2)cc1 (configuration not stated)	–	84.3	–	·	·
O=C(Nc1ccccc1)NC1CCN(Cc2ccccc2)CC1	–	–	–	·	·
CC(C)C(=O)N1CCc2cc(-c3csc(N)n3)ccc21	–	–	2.1	–	–
CCC(=O)NC(NC(=S)Nc1ccc(S(N)(=O)=O)cc1)C(Cl)(Cl)Cl (configuration not stated)	–	–	–	–	–
CCOc1ccc2nc(NC3=NC(C)(C)C=C(C)N3)nc(C)c2c1	–	98	–	–	5.0
Cc1ncc(CO)c(/C=N/NC(=O)c2ccc(Br)cc2)c1O	–	98	–	–	–
O=C(O)c1cnn2c(-c3ccc(F)cc3)ccnc12	–	–	–	·	·
Cc1ccc(-c2nnnn2C2C/C(=N\NC(N)=S)C3OCC2O3)cc1 (configuration not stated)	–	–	–	·	·
COc1ccc(Cl)cc1N(CC(=O)Nc1ccccc1C(=O)NCc1ccco1)S(C)(=O)=O	–	83	–	–	–
COc1ccccc1NC(=S)N1CC(C)OC(C)C1 (configuration not stated)	–	–	–	·	·
CN1CCN(S(=O)(=O)c2ccc(NC(=O)c3csc4ccccc34)cc2)CC1	–	56.3	–	–	–
CC1=C(C(=O)Nc2ccccc2C)C2(CCCCC2)C(C(N)=O)C(=S)N1 (configuration not stated)	–	–	2	–	–
O=C(c1cnc(Cl)c(Cl)c1)N1CCC(Cc2ccccc2)CC1	–	–	–	·	·
Cc1ccc(-c2[nH]c(-c3ccc(Cl)cc3)nc2SCC(=O)NCC2CCCO2)cc1 (configuration not stated)	–	70	–	–	–
O=C(CSc1ncnc2scc(-c3ccccc3)c12)N1CCN(c2ccccc2F)CC1	–	55.4	–	–	–
O=c1c2ccccc2nc(N/N=C/c2ccc(O)cc2)n1O	–	–	–	–	–
Cn1c(-c2cccc(Br)c2)cnc1NCc1cccnc1	–	97	–	–	–
CC(=O)c1cc2c(cc1NC(=O)C1CCC1)OCO2	–	–	–	·	·
CCN(CC)CC(C)(C)NS(=O)(=O)c1ccc(Cl)cc1	–	70.8	–	–	–
CCOCCCNCc1ccc(OC)cc1	–	–	–	–	–
SMILES	PMI act	L major viab	PMI act hi M6P	HCT116 PTEN-null	HCT116 bCat-KO
Cc1cccc(C(=O)n2cnnc2N)c1	–	–	–	·	·
S=c1[nH]nc(-c2ccc3ccccc3n2)n1-c1ccc2ncccc2c1	–	88	–	–	–
Cc1noc(C)c1C(=O)OCC(=O)Nc1c(F)cccc1F	–	–	–	·	·
COc1ccc2[nH]c3c(=O)n(CCCCCC(=O)NCCC(C)C)c(=S)[nH]c3c2c1	–	–	–	·	·
Cc1cc2nc(NC3=NCN(Cc4ccc5c(c4)OCO5)CN3)nc(C)c2cc1C	–	·	–	·	·
Cc1ccc(CNC(=O)c2ccc(Cl)cc2[N+](=O)[O-])cc1	–	–	–	–	–
CCC(=O)c1ccc(OCC(O)CN2CCCCC2)cc1 (configuration not stated)	–	66	–	–	–
COc1cc(/C=C/C(=O)Nc2cc(C(F)(F)F)ccc2Cl)cc(OC)c1OC	–	67	–	–	–
COc1cc(C(=O)OCCN2CCOCC2)ccc1O	–	56	–	–	–
COc1ccc(C(=O)/C=C/C(=O)N(CC(=O)NC2CCCCC2)Cc2ccccc2)c(O)c1	–	–	–	·	·
COc1cc(/C=C/C(=O)c2ccc(C)cc2)ccc1OCC#N	–	98	–	2.0	5.6
Cc1cc(C)nc(SCc2ccc(C(=O)N/N=C3\CC(C)CC(C)(C)C3)cc2)n1 (configuration not stated)	–	–	–	–	–
CC(C)(C)NC(=O)c1nc2nc(-c3ccccc3)cc(C(F)(F)F)n2n1	–	–	–	–	–
O=C(/C=C/c1cccs1)Nc1ccc(N2CCOCC2)c(S(=O)(=O)Nc2cc(Cl)ccc2Cl)c1	–	–	–	–	–
C/C(=N\NC(=O)Nc1ccccc1)c1ccc2ccccc2c1	–	–	–	–	–
CCOC(=O)c1[nH]c2cc(OC)c(OC)cc2c1NC(=O)CN(C)C1CCCCC1	–	60.6	–	–	–
Cc1ccccc1OCC(O)Cn1c2ccccc2c2ccccc21 (configuration not stated)	–	91	–	–	–
Cc1c(N=C2SCC(=O)N2/N=C\c2ccc(Br)cc2)c(=O)n(-c2ccccc2)n1C	–	76.2	–	–	–
O=C(Oc1cccc2cccnc12)c1ccc2c(c1)OCCO2	–	–	–	2.5	4.8
Cc1cccc(C)c1NC(=S)N(Cc1ccccc1)Cc1cccnc1	–	89	–	·	·
COC(=O)c1ccc(CN2CCC(CO)(Cc3ccccc3Cl)CC2)cc1	·	98	·	·	·
Cn1c(=O)c2c(-c3cccc(F)c3)c3c(nc2n(C)c1=O)-c1ccccc1C3O (configuration not stated)	–	–	–	–	–
Clc1ccc(CN2CCC(c3nc4ccc(Cl)cc4[nH]3)CC2)cc1	–	99	–	–	–
C[N+]1=C(/C=C/Nc2ccccc2Cl)C(C)(C)c2ccccc21	–	98	–	–	–
S=C(Nc1ccc2c(c1)OCO2)NC1CCN(Cc2ccccc2)CC1	–	97	–	–	–
CC(=O)CCn1cnc([N+](=O)[O-])n1	–	–	–	·	·

Source: PubChem BioAssay
